Cl transport mod: KCC2 cotransporter modulators, thallium flux, primary screen, cell-based, HEK293 KCC2, FluoZin-2 fluorescence, MLSMR; Solute carrier family 12 member 5 (Homo sapiens), Q9H2X9; KCC2 cells, thallium flux FluoZin-2 fluorescence; B-score of Tl+ flux slope (higher = more flux/activation; lower = inhibition) at 10 µM; hit rate 2.2% among 190,000; AID 1456, 2008;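 active means thallium flux slope and its plate-corrected score both differing from the plate sample mean at a set confidence after two filtering rounds, in either direction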;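 further: slope of fluorescence scaled to starting intensity during 10 to 20 s after thallium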
PMI activator: activators of human PMI, primary screen, biochemical, fluorescence intensity, near-Km mannose 6-phosphate; Mannose-6-phosphate isomerase (Homo sapiens), P34949; activation factor at 20 µM; purified human PMI, coupled resazurin fluorescence, 20 min; stronger effect = higher value; 1 = vehicle control, 0 substrate-free wells; hit rate 0.005% among 190,000;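 active means activation factor of 2 or more at 20 µM, relative to plate controls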
ABCG2 inh: ABCG2 efflux pump inhibitors, primary screen, multiplex with ABCB1, IgMXP3 cells, flow cytometry | Broad substrate specificity ATP-binding cassette transporter ABCG2 (Homo sapiens), Q9UNQ0 | JC-1 efflux | inhibition, % at 6.6 µM | hit rate 0.1% among 190,000;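 active means inhibition above 80%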;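 further: 0% = DMSO and 100% = nicardipine control wells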
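material = IgMXP3 (ABCG2) plus far-red-tagged CCRF-Adr (ABCB1) cells | amount = 3 million cells/mL, equal mix of both lines | also added = JC-1 transporter substrate | dosing = one concentration, 6.6 µM final | schedule = 10 min at 25 °C | measured by = flow cytometric JC-1 green MFI at 530 nm | read-out basis = percent efflux inhibition, scaled nicardipine 100% to DMSO 0%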
ROMK mod: ROMK potassium channel modulators, primary screen, cell-based, thallium flux, MLSMR library | Tet-inducible ROMK, thallium flux fluorescence; actives lie on both sides | B-score at 10 µM | hit rate 2% among 130,000 | AID 1918, 2009;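 active means signal ratio slope over the read window, or its plate-corrected B-score, at least 3 SD from the plate mean, either direction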;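 further: B-score of the F/F0 ratio slope over 7 to 12 s after thallium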
ABCB1 inh: ABCB1 efflux pump inhibitors, primary screen, cell-based, multiplex, flow cytometry, ABCG2 counter-screen. CCRF-Adr cells, JC-1 efflux. inhibition, % at 6.6 µM. ATP-dependent translocase ABCB1 (Homo sapiens), P08183. hit rate 0.067% among 190,000; in the data active means inhibition above about 40%;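 further: 0% = vehicle and 100% = reference inhibitor; higher value means more JC-1 retained so stronger ABCB1 efflux block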
Target sequence (P08183 whole entry, looked up): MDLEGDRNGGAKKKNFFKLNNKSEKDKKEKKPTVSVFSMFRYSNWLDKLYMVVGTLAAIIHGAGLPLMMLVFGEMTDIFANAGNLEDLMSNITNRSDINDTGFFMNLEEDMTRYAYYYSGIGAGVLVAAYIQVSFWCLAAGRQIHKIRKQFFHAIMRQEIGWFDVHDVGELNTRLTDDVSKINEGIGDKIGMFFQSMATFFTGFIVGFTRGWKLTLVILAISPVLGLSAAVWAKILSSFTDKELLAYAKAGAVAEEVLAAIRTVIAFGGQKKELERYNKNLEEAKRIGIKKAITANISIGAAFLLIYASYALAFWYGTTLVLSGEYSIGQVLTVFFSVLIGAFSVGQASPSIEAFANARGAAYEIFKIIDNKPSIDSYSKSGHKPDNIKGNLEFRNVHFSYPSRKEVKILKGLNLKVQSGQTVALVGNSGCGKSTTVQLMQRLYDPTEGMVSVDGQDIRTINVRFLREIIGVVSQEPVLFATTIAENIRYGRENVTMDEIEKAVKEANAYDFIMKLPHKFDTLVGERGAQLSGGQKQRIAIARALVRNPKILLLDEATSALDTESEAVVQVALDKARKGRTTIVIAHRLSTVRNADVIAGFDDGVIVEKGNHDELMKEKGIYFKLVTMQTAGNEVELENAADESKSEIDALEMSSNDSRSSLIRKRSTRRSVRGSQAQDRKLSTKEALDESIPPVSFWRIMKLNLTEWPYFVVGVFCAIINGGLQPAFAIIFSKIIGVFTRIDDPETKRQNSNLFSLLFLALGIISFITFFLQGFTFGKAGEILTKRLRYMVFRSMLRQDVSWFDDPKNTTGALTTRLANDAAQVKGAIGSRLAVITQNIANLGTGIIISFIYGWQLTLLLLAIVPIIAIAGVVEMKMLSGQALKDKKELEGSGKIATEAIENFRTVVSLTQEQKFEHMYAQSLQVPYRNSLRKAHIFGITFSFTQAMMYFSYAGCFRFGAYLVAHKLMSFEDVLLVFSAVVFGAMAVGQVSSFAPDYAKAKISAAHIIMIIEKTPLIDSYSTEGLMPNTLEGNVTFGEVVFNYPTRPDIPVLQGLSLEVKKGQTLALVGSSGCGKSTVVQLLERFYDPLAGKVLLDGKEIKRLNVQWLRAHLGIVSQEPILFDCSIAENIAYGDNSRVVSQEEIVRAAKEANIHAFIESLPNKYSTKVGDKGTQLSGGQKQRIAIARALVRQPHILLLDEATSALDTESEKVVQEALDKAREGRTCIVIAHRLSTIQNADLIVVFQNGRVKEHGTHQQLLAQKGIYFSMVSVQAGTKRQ
PMI act satM6P: human PMI activators, high substrate, primary screen, biochemical, fluorescence intensity, near-saturating mannose 6-phosphate. Mannose-6-phosphate isomerase (Homo sapiens), P34949. coupled PMI enzyme assay, resazurin fluorescence, 20 min; stronger effect = higher value; 1 = untreated enzyme, 0 = substrate-free blank. activation factor at 20 µM. hit rate 0.34% among 190,000. AID 1216, 2008;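 active means activation factor of 2 or more at 20 µM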
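Material: human phosphomannose isomerase with PGI, G6PDH, diaphorase coupling enzymes. Quantity: 15 ng/mL PMI. Medium: HEPES pH 7.4 buffer with MgCl2 and Tween-20. Reagent: Near-saturating mannose-6-phosphate, 1.0 mM. Compound: 20 µM single dose. Times: enzyme reaction with compound 20 min at room temperature. Detection: resorufin fluorescence at Ex 544/Em 590 nm.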
KCC2 secondary: KCC2 modulators in sodium-free buffer, confirmation, cell-based, HEK293 KCC2, thallium flux, secondary assay | hit rate 15% among 3,700 | FluoZin2 fluorescence; stronger effect = higher value | shares compounds with Cl transport mod | normalised thallium flux (F/F0 slope) at 10 µM | AID 1713, 2009;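 active means thallium flux slope above the same plate's solvent-only control mean plus 3 SD; inconclusive means the two replicate wells disagree; inactive means no significant difference from solvent-only control wells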
KCC2 bumet counter: thallium flux persisting under bumetanide in KCC2 cells, confirmation, counter-screen for KCC2 modulator project, cell-based, HEK293 KCC2, FluoZin2, secondary assay 3 | HEK293-KCC2 + bumetanide/ouabain; stronger effect = higher value | normalized thallium flux at 10 µM | hit rate 49% among 3,700 | shares compounds with Cl transport mod | AID 1714, 2009;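 active means thallium entry rate above the same plate's blocked-transporter control wells by more than 3 SD; inconclusive means the two repeat wells disagree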;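 further: raw slope of fluorescence over initial fluorescence between 10 and 20 s after thallium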
KCC2 secondary2: KCC2 modulators without ouabain present, confirmation, cell-based, HEK293 KCC2, thallium flux, FluoZin2, secondary assay 2; AID 1715, 2009; hit rate 23% among 3,700; normalized thallium flux at 10 µM; thallium flux FluoZin2 fluorescence; actives lie on both sides; F/F0 rise rate, 10–20 s post-thallium; shares compounds with Cl transport mod;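 active means thallium flux slope more than 3 SD above or below the plate's solvent-only control mean, mostly below; inconclusive means the two repeat wells disagreed; inactive means no significant shift from solvent-only controls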;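 further: raw slope with 0.1% DMSO as baseline and bumetanide as block control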
HEK counter1: thallium flux modulation in parental HEK cells, confirmation, counter-screen for KCC2 modulator project, cell-based, counterscreen 1; shares compounds with Cl transport mod; HEK293 parental cells, thallium flux FluoZin2, ouabain; baseline-ratio fluorescence slope, 10–20 s after thallium; thallium flux rate (normalised fluorescence) at 10 µM; hit rate 46% among 3,700;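 active means thallium flux rate significantly above the same plate's solvent-only control wells, beyond their mean plus 3 SD; inconclusive means the two replicate wells gave conflicting results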
KCC2 retest ouab: KCC2 inhibitors and activators, ouabain retest, confirmation, HEK-KCC2 cells; HEK293-KCC2, thallium flux FluoZin2 fluorescence; bidirectional: low = inhibitor, high = activator; AID 1717, 2009; shares compounds with Cl transport mod; raw Tl+ flux slope (below DMSO = inhibition, above = activation) at 10 µM; hit rate 48% among 3,700;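 active means thallium flux slope beyond 3 SD from same-plate DMSO control mean in most replicates, usually higher, sometimes lower; inconclusive means repeat tests gave conflicting results; inactive means no significant difference from controls in most replicates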;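 further: slope of initial-normalized fluorescence between seconds 10 and 20 after thallium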
HEK counter2: native HEK Tl+ uptake effects, second counter-screen – HEK cells, counterscreen 2, counter-screen for KCC2 modulator project, confirmation; shares compounds with Cl transport mod; HEK293 parental, thallium flux FluoZin-2 fluorescence slope; thallium flux slope at 10 µM; hit rate 33% among 3,700;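 active means thallium flux slope above the same plate's solvent-control mean plus 3 SD in both duplicate wells; inconclusive means duplicate wells that disagreed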;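 further: run without ouabain in cells lacking the KCC2 cotransporter; slope of fluorescence scaled to its starting value between 10 and 20 s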
Starred values were filed as active, the others as inactive; ? = inconclusive; nt = no result given. Compounds with a hit are over-represented: about 3.3% of the library has one in this group of screens.

SMILES	Cl transport mod	PMI activator	ABCG2 inh	ROMK mod	ABCB1 inh	PMI act satM6P	KCC2 secondary	KCC2 bumet counter	KCC2 secondary2	HEK counter1	KCC2 retest ouab	HEK counter2
NC(=O)c1ccsc1NC(=O)COC(=O)Cc1ccsc1	-1.8	0.9	23	-0.4	-1	0.9	nt	nt	nt	nt	nt	nt
O=C(CN1C(=O)NC2(CCCC2)C1=O)Nc1nc(-c2ccc(F)cc2)cs1	-6.6*	0.9	20	nt	1	1	0.0092	0.0066	0.027*	0.0075	0.014*	0.01
O=C(CN1C(=O)c2ccccc2S1(=O)=O)NC(Nc1ccccc1F)C(Cl)(Cl)Cl (configuration not stated)	-2.2	1	13	0.54	3	1	nt	nt	nt	nt	nt	nt
CCc1nnc(NC(=O)CSc2nnc(COc3ccccc3C)o2)s1	nt	1.2	19	0.088	1	1.1	0.0058	?	0.025*	?	0.016*	0.011
Cc1c(C(=O)NCc2cccs2)oc2ccc(S(=O)(=O)N3CCOCC3)cc12	0.78	0.9	5	-1.6	1	1	nt	nt	nt	nt	nt	nt
N#C/C(=C\c1cccs1)C(=O)Nc1nccs1	10*	1.1	1	0.0044	0	1	0.012*	0.019*	0.035	0.013*	?	0.012*
CCOC(=O)c1c(NC(=S)Nc2ccc(OC)cc2)sc2c1CCCCC2	4.7*	0.8	-2	1.2	-2	0.9	0.011	0.011*	0.033	0.012*	0.023	0.012
CCSc1ncnc2sc3c(c12)CCC3	0.93	1	7	0.0026	1	1	nt	nt	nt	nt	nt	nt
Cc1nn(-c2ccccc2)c(C)c1/C=C/C(=O)OCC(=O)NC1CCS(=O)(=O)C1 (configuration not stated)	nt	1.1	7	-0.18	0	1.1	0.0056	0.0044	0.027	0.0081	0.018	0.01
Cc1sc2nc(C3CC3)nc(SCC(=O)N3CCCc4ccccc43)c2c1C	8.5*	0.9	16	-0.059	4	0.9	0.011	0.019*	0.032	0.013*	?	0.012*
CCC(C)C(NC(=O)c1ccc(Cl)cc1Cl)C(=O)O (configuration not stated)	0.0037	1.1	0	-0.0028	0	1	nt	nt	nt	nt	nt	nt
Cc1ccccc1NC(=O)Cc1nnc(N)s1	0.43	nt	nt	nt	nt	nt	nt	nt	nt	nt	nt	nt
O=C(Nc1nc(-c2ccccn2)cs1)C1CC(=O)N(c2ccc3c(c2)OCCO3)C1 (configuration not stated)	-3*	0.8	9	-0.31	1	0.8	0.0072	0.0078	0.029	0.0075	0.018*	0.011*
O=C1c2ccccc2-c2cccc(NS(=O)(=O)c3ccc(C(F)(F)F)cc3)c21	nt	0.8	2	nt	1	0.8	?	0.076*	?	0.023*	0.039*	0.016*
Cc1cccc(/C=N/NC(=O)C(C)Nc2cccc3ccccc23)n1 (configuration not stated)	nt	1.3	4	0.09	1	1.7	0.0083	0.0055	0.031	0.0043	0.018	0.011
CCOC(=O)N1CCC(n2c(SCC(=O)NCc3ccccc3)nc3ccccc3c2=O)CC1	-2	1	23	0.21	6	1	nt	nt	nt	nt	nt	nt
COc1cccc(Cn2cc(N)cn2)c1	-0.35	nt	2	0.031	1	nt	nt	nt	nt	nt	nt	nt
CCOC(=O)/C(=C/c1ccc(OC(=O)c2ccccc2)cc1)C(C)=O	-0.021	1	17	nt	1	1	nt	nt	nt	nt	nt	nt
C=C(C)c1cccc(C(C)(C)NC(=O)N2CCC(C(N)=O)CC2)c1	-3.2*	1	0	0.017	0	0.9	0.0066	?	0.034	0.0081	0.019	0.012
O=C(OCn1nnc2ccccc2c1=O)C1COc2ccccc2O1 (configuration not stated)	nt	0.9	4	nt	1	0.9	nt	nt	nt	nt	nt	nt
COC(C/C=C\[C@@H](O)COCc1ccccc1)OC	0.4	nt	nt	nt	nt	nt	nt	nt	nt	nt	nt	nt
CCCSc1nnc2n(C)c(=O)c3c4c(sc3n12)CCC4	-0.38	1	3	nt	2	1	nt	nt	nt	nt	nt	nt
CCCOc1ccccc1C1CC(=O)NC2=C1C(=O)CCC2 (configuration not stated)	0.66	1	2	nt	1	0.9	nt	nt	nt	nt	nt	nt
Cc1nc2c(cnn2-c2ccccc2Cl)c(=O)n1-c1ccc(N2CCC(C)CC2)cc1	nt	0.9	10	0.44	2	1	0.0092	0.0069	0.033	0.0079	0.02	0.011
O=S(=O)(c1ccccc1)N1CCN(c2cc(-c3ccccc3)nc3ncnn23)CC1	1	1	2	nt	4	1	nt	nt	nt	nt	nt	nt
CC(C)(C)C(=O)Nc1nc2c(s1)CN(Cc1ccccc1)CC2	0.00075	1	4	-0.18	0	0.9	nt	nt	nt	nt	nt	nt
N#C/C(=C\c1ccccc1[N+](=O)[O-])C(=O)Nc1ccc(S(N)(=O)=O)cc1	1.6	nt	nt	nt	nt	nt	nt	nt	nt	nt	nt	nt
NC(=S)N=Nc1c(O)[nH]c2c(Br)cc(Br)cc12	25*	0.8	-4	nt	-1	0.6	0.0075	0.027*	0.04*	0.018*	0.036*	0.017*
C(=N\c1nc2ccccc2n1Cc1ccccc1)/c1cccs1	0.012	1	4	0.026	1	0.9	nt	nt	nt	nt	nt	nt

From PubChem BioAssay
